Active and inactive are the calls of the source. The rule behind the calls is not given here.
Key:
[1] = test system: Human gammaherpesvirus 8; assay: (§1) Inhibition of Kaposi's sarcoma herpesvirus C-terminal His-tagged oligomerization deficient LANA DBD (1008 to 1146 residues) K1055E/K1138S/K1140D/K1141D/R1039Q/R1040Q/A1121E/K1109A/D1110A mutant expressed in Escherichia coli BL21(DE3) assessed as inhibition of LANA interaction with 5'-Dy682-labeled viral DNA LBS1 probe at 500 uM preincubated with LANA-DBD for 60 mins followed by addition of DNA probe and measured after 30 mins by Electrophoretic mobility shift assay; conditions: time 90.0 min
[2] = as §1, with “fluorescently-labelled” for “5'-Dy682-labeled”, “LBS2” for “LBS1”, “probe” for “probe at 500 uM”, “90” for “30”, “flourescence polarization” for “Electrophoretic mobility shift”; parameters: species or system Human gammaherpesvirus 8
In short: (§2)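 FP competition of DNA binding, using the oligomerization-deficient LANA DBD mutant (aa 1008-1146, nine point mutations). Probes were LBS1, LBS2 or LBS3. Values are IC50 from the average of duplicates ± standard deviation.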

[3] = test system: Human gammaherpesvirus 8; assay: as §1, with “fluorescently-labelled” for “5'-Dy682-labeled”, “LBS2” for “LBS1”, “90” for “30”, “flourescence polarization” for “Electrophoretic mobility shift”; conditions: time 150.0 min
[4] = test system: Human gammaherpesvirus 8; assay: (§3) Inhibition of Kaposi's sarcoma herpesvirus wild type LANA CTD (934 to 1162 residues) expressed in Escherichia coli BL21 (DE3) assessed as inhibition of LANA interaction with 5'-Dy682-labeled viral DNA LBS1 probe at 250 uM preincubated with LANA CTD for 60 mins followed by addition of DNA probe and measured after 30 mins by Electrophoretic mobility shift assay; conditions: time 90.0 min
[5] = test system: Human gammaherpesvirus 8; assay: as §1, with “LBS1+2” for “LBS1”, “62.5” for “500”; conditions: time 90.0 min
In short: (§4)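 EMSA with the LANA DBD mutant as a dose-dependent test against higher-order complexes. Combined probes were LBS1+2 and LBS2+1+3. Inhibition was judged from loss of the LANA-DNA complex band.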

[6] = as §1, with “fluorescently-labelled” for “5'-Dy682-labeled”, “LBS3” for “LBS1”, “probe” for “probe at 500 uM”, “90” for “30”, “flourescence polarization” for “Electrophoretic mobility shift”; parameters: species or system Human gammaherpesvirus 8; in short: as §2
[7] = as §3, with “probe” for “probe at 250 uM”; parameters: species or system Human gammaherpesvirus 8
In short: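 GST-tagged KSHV LANA CTD (aa934-1162), wild type and unmutated, binding an LBS1 probe in EMSA. Compounds were first screened at a single fixed final concentration, then run in a dose-response EMSA. LANA-DNA complex (upper) band intensities were normalized to 0-100% inhibition. IC50 came from a four-parameter dose-response fit.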

[8] = as §1, with “probe” for “probe at 500 uM”; parameters: species or system Human gammaherpesvirus 8
[9] = test system: Human gammaherpesvirus 8; assay: Binding affinity to Kaposi's sarcoma herpesvirus C-terminal His-tagged oligomerization deficient LANA DBD (1008 to 1146 residues) K1055E/K1138S/K1140D/K1141D/R1039Q/R1040Q/A1121E/K1109A/D1110A mutant expressed in Escherichia coli BL21(DE3) at 500 uM by STD-NMR analysis
[10] = as §1, with “fluorescently-labelled” for “5'-Dy682-labeled”, “probe” for “probe at 500 uM”, “90” for “30”, “flourescence polarization” for “Electrophoretic mobility shift”; parameters: species or system Human gammaherpesvirus 8; in short: as §2
[11] = test system: Human gammaherpesvirus 8; assay: as §1, with “LBS1+2+3” for “LBS1”, “125” for “500”; conditions: time 90.0 min; in short: as §4
[12] = test system: Human gammaherpesvirus 8; assay: Inhibition of Kaposi's sarcoma herpesvirus C-terminal His-tagged oligomerization deficient LANA DBD (1008 to 1146 residues) K1055E/K1138S/K1140D/K1141D/R1039Q/R1040Q/A1121E/K1109A/D1110A mutant expressed in Escherichia coli BL21(DE3) assessed as inhibition of LANA interaction with 5'-Dy682-labeled …; conditions: dose 250.0 µM, time 90.0 min

SMILES | inhibition [1] | IC50 [2] | other results
Cc1cncc(-n2cc(-c3ccc(C(=O)O)cc3)nn2)c1 | 78% | 45 µM | 
CC(C)Nc1ccc(-n2cc(-c3ccc(C(=O)O)cc3)nn2)cn1 |  | > 250 µM | 
COc1cc(F)cc(-c2cncc(-n3cc(-c4ccc(C(=O)O)cc4)nn3)c2)c1 |  |  | inhibition [3]: inactive
Cc1ccc2cncc(-n3cc(-c4ccc(C(=O)O)cc4)nn3)c2c1 | 100% | 8 µM | inhibition [4]: Active; inhibition [5]: Active; IC50 [6]: 8 µM; IC50 [7]: 60 µM; IC50 [8]: 53 µM; Activity [9]: Active; IC50 [10]: 9 µM; inhibition [11]: Active
O=C(O)c1ccc(-c2cn(-c3cncc(F)c3)nn2)cc1 |  |  | inhibition [3]: inactive
N#Cc1ccc(-c2cn(-c3cccnc3)nn2)cc1 |  | > 250 µM | 
O=C(O)c1ccc(-c2cn(-c3cncc(-c4cccc(CO)c4)c3)nn2)cc1 |  | > 250 µM | 
O=C(O)c1ccc(-c2cn(-c3cncc(-c4ccc(CO)cc4)c3)nn2)cc1 |  | > 250 µM | 
CC(=O)Nc1ccc(-c2cn(-c3cccnc3)nn2)cc1 |  |  | inhibition [3]: inactive
O=C(O)c1ccc(-c2cn(-c3cncc(-c4ccccc4)c3)nn2)cc1 |  | > 250 µM | 
O=C(O)c1ccc(-c2cn(-c3cnccc3-c3ccccc3)nn2)cc1 | 100% | 18 µM | inhibition [4]: inactive; inhibition [12]: inactive; IC50 [6]: 42 µM; IC50 [10]: 52 µM
O=C(O)c1ccc(-c2cn(Cc3cccnc3)nn2)cc1 |  | > 250 µM | 
NC(=O)c1ccc(-c2cn(-c3cccnc3)nn2)cc1 |  |  | inhibition [3]: inactive
Cc1cc(Cl)ncc1-n1cc(-c2ccc(C(=O)O)cc2)nn1 |  | > 250 µM | 
O=C(O)c1ccc(-c2cn(-c3ccc(O)nc3)nn2)cc1 | 75% | 214 µM | 
Cc1ccc(-c2cncc(-n3cc(-c4ccc(C(=O)O)cc4)nn3)c2)cc1C |  |  | inhibition [3]: inactive
COC(=O)c1ccc(-c2cn(-c3cccnc3)nn2)cc1 |  |  | inhibition [3]: inactive
O=C(O)c1ccc(-c2cn(-c3cncc(-c4ccoc4)c3)nn2)cc1 | 34% | 19 µM | 
O=C(O)c1ccc(-c2cn(-c3cncc(-c4ccccc4)c3Cl)nn2)cc1 | 100% | 38 µM | inhibition [4]: inactive; inhibition [12]: inactive; IC50 [6]: 45 µM; IC50 [10]: 55 µM
COC(=O)c1ccc2cncc(-n3cc(-c4ccc(C(=O)O)cc4)nn3)c2c1 |  | > 250 µM | 
Cc1cc(Oc2cccc(F)c2)ncc1-n1cc(-c2ccc(C(=O)O)cc2)nn1 | inactive | 122 µM | 
COc1ccc(-c2cncc(-n3cc(-c4ccc(C(=O)O)cc4)nn3)c2)cc1 |  |  | inhibition [3]: inactive
O=C(O)c1ccc(-c2cn(-c3ccc(Oc4ccccc4)cc3)nn2)cc1 |  |  | inhibition [3]: inactive
Cc1cc(-c2ccc(Cl)cc2)ncc1-n1cc(-c2ccc(C(=O)O)cc2)nn1 | 30% | 58 µM | 
Cc1cc(Oc2ccccc2F)ncc1-n1cc(-c2ccc(C(=O)O)cc2)nn1 | inactive | 64 µM | 
CNc1ccc(-n2cc(-c3ccc(C(=O)O)cc3)nn2)cn1 |  |  | inhibition [3]: inactive
O=C(O)c1ccc(-c2cn(-c3cncc(-c4ccc(F)c(F)c4)c3)nn2)cc1 |  | > 250 µM | 

SMILES | inhibition [1] | IC50 [2] | other results
O=C(O)c1ccc(-c2cn(-c3cnc4ccccc4c3)nn2)cc1 | 61% | 70 µM | 
Cc1cc(Sc2ccccc2)ncc1-n1cc(-c2ccc(C(=O)O)cc2)nn1 | inactive | 175 µM | 
Cc1cc(-c2ccccc2O)ncc1-n1cc(-c2ccc(C(=O)O)cc2)nn1 | 100% | 21 µM | inhibition [4]: inactive; IC50 [6]: 34 µM; IC50 [8]: 156 µM; IC50 [10]: 30 µM
Cc1cc(Oc2ccc(F)cc2)ncc1-n1cc(-c2ccc(C(=O)O)cc2)nn1 | inactive | 134 µM | 
O=C(O)c1ccc(-c2cn(-c3cncc4ccccc34)nn2)cc1 | 96% | 33 µM | 
O=C(O)c1ccc(-c2cn(-c3ccc(Nc4ccccc4)nc3)nn2)cc1 | 29% | 110 µM | 
O=C(O)c1ccc(-c2cn(-c3cccnc3)nn2)cc1Cl |  |  | inhibition [3]: inactive
COc1ccc(-n2cc(-c3ccc(C(=O)O)cc3)nn2)cn1 | 11% | 218 µM | 
Nc1ccc(-c2cn(-c3cccnc3)nn2)cc1 |  | > 250 µM | 
N#Cc1ccc(-n2cc(-c3ccc(C(=O)O)cc3)nn2)cn1 | inactive | 52 µM | 
O=C(O)c1ccc(-c2cn(-c3cccnc3)nn2)cc1 | 82% | 17 µM | inhibition [4]: inactive; IC50 [6]: 19 µM; IC50 [7]: 435 µM; IC50 [8]: 426 µM; IC50 [10]: 20 µM
O=C(O)c1ccc(-c2cn(-c3ccc(Oc4ccccc4)nc3)nn2)cc1 |  |  | inhibition [3]: inactive
O=C(O)c1cccc(-c2cn(-c3cccnc3)nn2)c1 |  | > 250 µM | 
Cc1cc(-c2cccc(CO)c2)ncc1-n1cc(-c2ccc(C(=O)O)cc2)nn1 | 100% | 25 µM | inhibition [4]: inactive; inhibition [12]: inactive; IC50 [6]: 63 µM; IC50 [10]: 64 µM
Cc1cnccc1-n1cc(-c2ccc(C(=O)O)cc2)nn1 |  |  | inhibition [3]: inactive
O=C(O)c1ccc(-c2cn(-c3ccc(Oc4cccnc4)cc3)nn2)cc1 | 100% | 19 µM | inhibition [4]: inactive; IC50 [6]: 25 µM; IC50 [8]: 64 µM; IC50 [10]: 15 µM
COc1cccc(-c2cncc(-n3cc(-c4ccc(C(=O)O)cc4)nn3)c2)c1 | inactive | 110 µM | 
Cc1cc(Oc2ccccc2)ncc1-n1cc(-c2ccc(C(=O)O)cc2)nn1 | inactive | 198 µM | 
OCc1ccc(-c2cn(-c3cccnc3)nn2)cc1 |  |  | inhibition [3]: inactive
CCOC(=O)c1ccc(-c2cn(-c3cccnc3)nn2)cc1 |  |  | inhibition [3]: inactive
COc1ccccc1-c1cncc(-n2cc(-c3ccc(C(=O)O)cc3)nn2)c1 |  |  | inhibition [3]: inactive
O=C(O)c1ccc(-c2cn(-c3cncc4ccc(Cl)cc34)nn2)cc1 | 100% | 17 µM | inhibition [4]: inactive; IC50 [6]: 15 µM; IC50 [8]: 93 µM; IC50 [10]: 14 µM
Cc1ccncc1-n1cc(-c2ccc(C(=O)O)cc2)nn1 | 39% | 86 µM | 
O=C(O)c1ccc(-c2cn(-c3cnccc3Cl)nn2)cc1 | 94% | 29 µM | 
O=C(O)c1ccc(-c2cn(-c3cncc(-c4cccc(O)c4)c3)nn2)cc1 | 20% | 153 µM | 
Cc1cc(-c2ccccc2)ncc1-n1cc(-c2ccc(C(=O)O)cc2)nn1 | 36% | 36 µM | 
